Assay results published in ChEMBL document CHEMBL1123031, “Adriamycin analogues. rationale, synthesis, and preliminary antitumor evaluation of highly active DNA-nonbinding N-(trifluoroacetyl)adriamycin 14-O-hemiester derivatives” (1985).

Assays:
Format in all cases: functional
CCRF-CEM = test: In vitro inhibitory activity against CCRF-CEM cell growth in culture, after 48-h incubation.; conditions: Homo sapiens, read-out: ID50 (the source's name)
Outline: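 Human lymphoblastic leukemia CCRF-CEM cells grown in culture with drug for 48 h. ID50 is the drug concentration that inhibits culture growth by 50% relative to untreated controls, reported in μM.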

Mus musculus [1] = test: In vivo percent increase in life span relative to untreated controls in B6D2F1/J male mice at dose 40 mg/kg
Mus musculus [2] = test: In vivo antitumor efficacy expressed as number survivors in 60-days out of 7 male mice at dose 30 mg/kg; Value represented as = 0/7
Mus musculus [3] = test: In vivo antitumor efficacy expressed as number survivors in 60-days out of 7 male mice at dose 70 mg/kg; Value represented as = 4/7
Mus musculus [4] = test: In vivo percent increase in life span relative to untreated controls in B6D2F1/J male mice at dose 70 mg/kg
Mus musculus [5] = test: In vivo antitumor efficacy expressed as number survivors in 60-days out of 7 male mice at dose 50 mg/kg; Value represented as = 2/7
Mus musculus [6] = test: In vivo percent increase in life span relative to untreated controls in B6D2F1/J male mice at dose 30 mg/kg
Mus musculus [7] = test: In vivo antitumor efficacy expressed as number survivors in 60-days out of 7 male mice at dose 60 mg/kg; Value represented as = 4/7
Mus musculus [8] = test: In vivo percent increase in life span relative to untreated controls in B6D2F1/J male mice at dose 50 mg/kg
Mus musculus [9] = test: In vivo antitumor efficacy expressed as number survivors in 60-days out of 7 male mice at dose 40 mg/kg; Value represented as = 1/7
Mus musculus [10] = test: In vivo percent increase in life span relative to untreated controls in B6D2F1/J male mice at dose 60 mg/kg
Mus musculus [11] = test: In vivo antitumor efficacy expressed as number survivors in 60-days out of 7 male mice at dose 70 mg/kg; Value represented as = 6/7
Mus musculus [12] = test: In vivo antitumor efficacy expressed as number survivors in 60-days out of 7 male mice at dose 50 mg/kg; Value represented as = 4/7
Mus musculus [13] = test: In vivo antitumor efficacy expressed as number survivors in 60-days out of 7 male mice at dose 60 mg/kg; Value represented as = 5/7
Mus musculus [14] = test: In vivo antitumor efficacy expressed as number survivors in 60-days out of 7 male mice at dose 40 mg/kg; Value represented as = 0/7
Mus musculus [15] = test: In vivo percent increase in life span relative to untreated controls in B6D2F1/J male mice at dose 20 mg/kg
Mus musculus [16] = test: In vivo antitumor efficacy expressed as number survivors in 60-days out of 7 male mice at dose 30 mg/kg; Value represented as = 4/7
Mus musculus [17] = test: In vivo antitumor efficacy expressed as number survivors in 60-days out of 7 male mice at dose 50 mg/kg; Value represented as = 5/7
Mus musculus [18] = test: In vivo antitumor efficacy expressed as number survivors in 60-days out of 7 male mice at dose 20 mg/kg; Value represented as = 3/7
Mus musculus [19] = test: In vivo antitumor efficacy expressed as number survivors in 60-days out of 7 male mice at dose 40 mg/kg; Value represented as = 6/7
Mus musculus [20] = test: In vivo antitumor efficacy expressed as number survivors in 60-days out of 7 male mice at dose 50 mg/kg; Value represented as = 1/7
Mus musculus [21] = test: In vivo antitumor efficacy expressed as number survivors in 60-days out of 7 male mice at dose 60 mg/kg; Value represented as = 7/7
Mus musculus [22] = test: In vivo antitumor efficacy expressed as number survivors in 60-days out of 7 male mice at dose 40 mg/kg; Value represented as = 3/7
Mus musculus [23] = test: In vivo antitumor efficacy expressed as number survivors in 60-days out of 7 male mice at dose 60 mg/kg; Value represented as = 6/7
Mus musculus [24] = test: In vivo antitumor efficacy expressed as number survivors in 60-days out of 7 male mice at dose 70 mg/kg; Value represented as = 7/7
Mus musculus [25] = test: In vivo percent increase in life span relative to untreated controls in B6D2F1/J male mice at dose 3 mg/kg
Mus musculus [26] = test: In vivo antitumor efficacy expressed as number survivors in 60-days out of 7 male mice at dose 1 mg/kg; Value represented as = 0/7
Mus musculus [27] = test: In vivo antitumor efficacy expressed as number survivors in 60-days out of 7 male mice at dose 4 mg/kg; Value represented as = 0/7
Mus musculus [28] = test: In vivo antitumor efficacy expressed as number survivors in 60-days out of 7 male mice at dose 2 mg/kg; Value represented as = 0/7
Mus musculus [29] = test: In vivo antitumor efficacy expressed as number survivors in 60-days out of 7 male mice at dose 5 mg/kg; Value represented as = 0/7
Mus musculus [30] = test: In vivo antitumor efficacy expressed as number survivors in 60-days out of 7 male mice at dose 3 mg/kg; Value represented as = 0/7
Mus musculus [31] = test: In vivo percent increase in life span relative to untreated controls in B6D2F1/J male mice at dose 1 mg/kg
Mus musculus [32] = test: In vivo percent increase in life span relative to untreated controls in B6D2F1/J male mice at dose 2 mg/kg
Mus musculus [33] = test: In vivo percent increase in life span relative to untreated controls in B6D2F1/J male mice at dose 4 mg/kg
Mus musculus [34] = test: In vivo antitumor efficacy expressed as number survivors in 60-days out of 7 male mice at dose 60 mg/kg; Value represented as = 1/7
Mus musculus [35] = test: In vivo antitumor efficacy expressed as number survivors in 60-days out of 7 male mice at dose 70 mg/kg; Value represented as = 1/7
Mus musculus [36] = test: In vivo antitumor efficacy expressed as number survivors in 60-days out of 7 male mice at dose 50 mg/kg; Value represented as = 0/7
Mus musculus [37] = test: In vivo antitumor efficacy expressed as number survivors in 60-days out of 7 male mice at dose 60 mg/kg; Value represented as = 0/7

Structure (SMILES)	IC50 (CCRF-CEM) [nM]	ILS at 40 mg/kg (Mus musculus [1]) [%]	ILS at 70 mg/kg (Mus musculus [4]) [%]	ILS at 30 mg/kg (Mus musculus [6]) [%]	ILS at 50 mg/kg (Mus musculus [8]) [%]	ILS at 60 mg/kg (Mus musculus [10]) [%]	Survivors (Mus musculus [13])	Survivors (Mus musculus [14])	Survivors (Mus musculus [17])	also measured
COc1cccc2c1C(=O)c1c(O)c3c(c(O)c1C2=O)C[C@@](O)(C(=O)CO)C[C@@H]3OC1CC(NC(=O)C(F)(F)F)C(O)C(C)O1 (some centres undefined)	230	–	–	–	–	–	–	–	–	–
COc1cccc2c1C(=O)c1c(O)c3c(c(O)c1C2=O)C[C@@](O)(C(=O)COC(=O)CCCC(=O)O)C[C@@H]3OC1CC(NC(=O)C(F)(F)F)C(O)C(C)O1 (some centres undefined)	280	109	> 445	81	172	> 445	–	–	–	Survivors (Mus musculus [2]): 0; Survivors (Mus musculus [3]): 4; Survivors (Mus musculus [5]): 2; Survivors (Mus musculus [7]): 4; Survivors (Mus musculus [9]): 1
COc1cccc2c1C(=O)c1c(O)c3c(c(O)c1C2=O)C[C@@](O)(C(=O)COC(=O)CCCCCCCCC(=O)O)C[C@@H]3OC1CC(NC(=O)C(F)(F)F)C(O)C(C)O1 (some centres undefined)	500	109	> 445	–	> 445	> 445	5	0	–	Survivors (Mus musculus [11]): 6; Survivors (Mus musculus [12]): 4
CCCCC(=O)OCC(=O)[C@]1(O)Cc2c(O)c3c(c(O)c2[C@@H](OC2CC(NC(=O)C(F)(F)F)C(O)C(C)O2)C1)C(=O)c1c(OC)cccc1C3=O (some centres undefined)	240	> 445	–	> 445	> 445	> 445	5	–	5	ILS at 20 mg/kg (Mus musculus [15]): 281%; Survivors (Mus musculus [16]): 4; Survivors (Mus musculus [18]): 3; Survivors (Mus musculus [19]): 6
COc1cccc2c1C(=O)c1c(O)c3c(c(O)c1C2=O)C[C@@](O)(C(=O)COC(=O)CCCCCC(=O)O)C[C@@H]3OC1CC(NC(=O)C(F)(F)F)C(O)C(C)O1 (some centres undefined)	360	181	> 445	–	136	> 445	–	–	–	Survivors (Mus musculus [20]): 1; Survivors (Mus musculus [11]): 6; Survivors (Mus musculus [21]): 7; Survivors (Mus musculus [22]): 3
COc1cccc2c1C(=O)c1c(O)c3c(c(O)c1C2=O)C[C@@](O)(C(=O)COC(=O)CCCCC(=O)O)C[C@@H]3OC1CC(NC(=O)C(F)(F)F)C(O)C(C)O1 (some centres undefined)	310	> 445	> 445	–	> 445	> 445	–	–	5	Survivors (Mus musculus [23]): 6; Survivors (Mus musculus [24]): 7; Survivors (Mus musculus [19]): 6
COc1cccc2c1C(=O)c1c(O)c3c(c(O)c1C2=O)C[C@@](O)(C(=O)COC(=O)CCCCCCCC(=O)O)C[C@@H]3OC1CC(NC(=O)C(F)(F)F)C(O)C(C)O1 (some centres undefined)	440	172	> 445	445	> 445	> 445	5	–	5	Survivors (Mus musculus [24]): 7; Survivors (Mus musculus [16]): 4; Survivors (Mus musculus [22]): 3
COc1cccc2c1C(=O)c1c(O)c3c(c(O)c1C2=O)C[C@@](O)(C(=O)CO)C[C@@H]3O[C@H]1C[C@H](N)[C@H](O)[C@H](C)O1 [DOXORUBICIN]	50	–	–	–	–	–	–	–	–	ILS at 3 mg/kg (Mus musculus [25]): 181%; Survivors (Mus musculus [26]): 0; Survivors (Mus musculus [27]): 0; Survivors (Mus musculus [28]): 0; Survivors (Mus musculus [29]): 0; Survivors (Mus musculus [30]): 0; ILS at 1 mg/kg (Mus musculus [31]): 81%; ILS at 2 mg/kg (Mus musculus [32]): 90%; ILS at 4 mg/kg (Mus musculus [33]): 63%
COc1cccc2c1C(=O)c1c(O)c3c(c(O)c1C2=O)C[C@@](O)(C(=O)COC(=O)CC(=O)O)C[C@@H]3OC1CC(NC(=O)C(F)(F)F)C(O)C(C)O1 (some centres undefined)	330	109	154	–	109	136	–	0	–	Survivors (Mus musculus [34]): 1; Survivors (Mus musculus [35]): 1; Survivors (Mus musculus [36]): 0
COc1cccc2c1C(=O)c1c(O)c3c(c(O)c1C2=O)C[C@@](O)(C(=O)COC(=O)CCC(=O)O)C[C@@H]3OC1CC(NC(=O)C(F)(F)F)C(O)C(C)O1 (some centres undefined)	300	127	190	–	118	127	–	0	–	Survivors (Mus musculus [35]): 1; Survivors (Mus musculus [36]): 0; Survivors (Mus musculus [37]): 0
